Results from ChEMBL document CHEMBL1148788 (J Med Chem, 2007).
Where “and” joins values, the source holds several entries; their conditions need not be identical. Identical values can stand only once. Calls of active or inactive are those of the source. The calls are words filed in the database; no cut-off is given here.

Assays:
[1] = Antagonist activity at human alpha7 nAChR W149Y mutant co-expressed with human Ric3 in tsA201 cells by FMP assay; assay type: functional, cell-based
[2] = Displacement of [3H]methyllycaconitine from chimeric alpha-7nAChR W55A mutant /5HT3A receptor in tsA201 cells; assay type: cell-based, Homo sapiens
Procedure, shortened: (§1)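 tsA-201 cells transiently transfected with 4 µg WT or mutant α7/5-HT3A chimera and assayed 2 days later. Membranes washed twice at 50000g in 50 mM Tris-HCl pH 7.2. Incubated with 0.5 nM [3H]MLA and compound for 2.5 h at room temperature with shaking; nonspecific binding with 5 mM (S)-nicotine. PEI-soaked GF/C filtration, scintillation counting. Ki derived; duplicate, 3–7 experiments.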

[3] = Antagonist activity at human alpha7nAChR Y93A mutant co-expressed with human Ric3 in tsA201 cells by FMP assay; assay type: functional, cell-based
[4] = test system: tsA201; assay: Displacement of [3H]methyllycaconitine from chimeric alpha-7nAChR W149A mutant/5HT3A receptor in tsA201 cells; assay type: cell-based; settings: Homo sapiens; procedure, shortened: as §1
[5] = Displacement of [3H]methyllycaconitine from chimeric alpha-7nAChR Y195F mutant/5HT3A receptor in tsA201 cells; assay type: cell-based, Homo sapiens; procedure, shortened: as §1
[6] = Displacement of [3H]methyllycaconitine from chimeric alpha-7nAChR S148A mutant /5HT3A receptor in tsA201 cells; assay type: cell-based, Homo sapiens; procedure, shortened: as §1
[7] = test system: tsA201; assay: Displacement of [3H]methyllycaconitine from chimeric alpha-7nAChR W55A/Y195A mutant /5HT3A receptor in tsA201 cells; assay type: cell-based; settings: Homo sapiens; procedure, shortened: as §1
[8] = Displacement of [3H]methyllycaconitine from chimeric alpha7nAChR W55Y mutant/5HT3A receptor in tsA201 cells; assay type: cell-based, Homo sapiens; procedure, shortened: as §1
[9] = target: T1, Neuronal acetylcholine receptor subunit alpha-7 (Homo sapiens, UniProt P36544); assay: Antagonist activity at human alpha-7 nAChR in tsA201 cells coexpressed with Ric3 by FMP assay; assay type: functional, cell-based
Target sequence in this assay (P36544 whole entry): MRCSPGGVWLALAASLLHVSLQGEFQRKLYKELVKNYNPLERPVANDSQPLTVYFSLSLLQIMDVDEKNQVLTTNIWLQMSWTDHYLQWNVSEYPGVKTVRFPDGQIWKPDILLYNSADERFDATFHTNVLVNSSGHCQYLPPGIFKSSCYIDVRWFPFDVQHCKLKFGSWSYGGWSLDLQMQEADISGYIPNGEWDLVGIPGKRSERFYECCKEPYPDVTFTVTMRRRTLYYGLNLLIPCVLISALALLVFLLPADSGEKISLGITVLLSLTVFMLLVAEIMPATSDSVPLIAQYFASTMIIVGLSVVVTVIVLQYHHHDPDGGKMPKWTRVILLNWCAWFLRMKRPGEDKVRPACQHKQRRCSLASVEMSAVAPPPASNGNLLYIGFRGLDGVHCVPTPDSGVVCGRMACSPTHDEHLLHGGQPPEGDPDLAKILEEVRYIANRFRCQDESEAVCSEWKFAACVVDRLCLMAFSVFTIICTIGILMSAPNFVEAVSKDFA

[10] = test system: tsA201; assay: Displacement of [3H]methyllycaconitine from chimeric alpha-7nAChR Y188A mutant/5-HT3A receptor in tsA201 cells; assay type: cell-based; settings: Homo sapiens; procedure, shortened: as §1
[11] = Antagonist activity at human alpha-7 nAChR Y188A mutant coexpressed with human Ric3 in tsA201 cells by FMP assay; assay type: functional, cell-based
[12] = cells; assay type: functional, cell-based; settings: Homo sapiens, HEK293
[13] = Displacement of [3H]methyllycaconitine from chimeric alpha-7nAChR Y168A mutant/5HT3A receptor in tsA201 cells; assay type: cell-based, Homo sapiens; procedure, shortened: as §1
[14] = Displacement of [3H]methyllycaconitine from chimeric alpha-7nAChR K145R mutant /5HT3A receptor in tsA201 cells; assay type: cell-based, Homo sapiens; procedure, shortened: as §1
[15] = target: T1, Neuronal acetylcholine receptor subunit alpha-7; assay: Displacement of [3H]methyllycaconitine from human alpha-7 in tsA201 cells coexpressed with 5HT3A receptor; assay type: cell-based
Target sequence in this assay (P36544 whole entry): as above

[16] = target: T2, 5-hydroxytryptamine receptor 3A (Homo sapiens, UniProt P46098); assay: Antagonist activity at human 5HT3A receptor expressed in HEK293 cells by FMP assay; assay type: functional, cell-based; settings: read-out: IC50
T2 sequence (P46098 whole entry): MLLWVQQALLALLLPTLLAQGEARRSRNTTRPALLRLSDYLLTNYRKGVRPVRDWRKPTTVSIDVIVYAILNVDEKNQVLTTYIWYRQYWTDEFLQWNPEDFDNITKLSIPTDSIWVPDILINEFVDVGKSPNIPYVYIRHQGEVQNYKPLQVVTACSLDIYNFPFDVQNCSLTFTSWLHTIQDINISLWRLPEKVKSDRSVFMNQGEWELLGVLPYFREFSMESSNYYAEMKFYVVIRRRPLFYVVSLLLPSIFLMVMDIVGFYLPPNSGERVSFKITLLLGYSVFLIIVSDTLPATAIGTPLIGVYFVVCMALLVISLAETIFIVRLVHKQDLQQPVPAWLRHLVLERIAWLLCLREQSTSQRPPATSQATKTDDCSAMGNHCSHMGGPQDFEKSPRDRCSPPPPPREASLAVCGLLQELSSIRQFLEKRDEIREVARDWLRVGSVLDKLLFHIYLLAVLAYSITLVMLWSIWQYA

[17] = Displacement of [3H]methyllycaconitine from chimeric alpha-7nAChR N107A mutant/5HT3A receptor in tsA201 cells; assay type: cell-based, Homo sapiens; procedure, shortened: as §1
[18] = Displacement of [3H]methyllycaconitine from chimeric alpha-7nAChR D197A mutant/5HT3A receptor in tsA201 cells; assay type: cell-based, Homo sapiens; procedure, shortened: as §1
[19] = target: T3, Neuronal acetylcholine receptor; alpha3/beta4 (Rattus norvegicus, UniProt P04757+P12392); assay: Antagonist activity at rat alpha3beta4 nAChR expressed in HEK293 cells by FMP assay; assay type: functional, cell-based, Homo sapiens; settings: read-out: IC50
[20] = Antagonist activity at human alpha-7 nAChR Y195A mutant coexpressed with human Ric3 in tsA201 cells by FMP assay; assay type: functional, cell-based
[21] = test system: tsA201; assay: Displacement of [3H]methyllycaconitine from chimeric alpha-7nAChR Y93A mutant/5HT3A receptor in tsA201 cells; assay type: cell-based; settings: Homo sapiens; procedure, shortened: as §1
[22] = Displacement of [3H]methyllycaconitine from chimeric alpha-7nAChR S150A mutant/5HT3A receptor in tsA201 cells; assay type: cell-based, Homo sapiens; procedure, shortened: as §1
[23] = Displacement of [3H]methyllycaconitine from chimeric alpha7nAChR R79A mutant/5HT3A receptor R79A mutant in tsA201 cells; assay type: cell-based, Homo sapiens; procedure, shortened: as §1
[24] = target: T2, 5-hydroxytryptamine receptor 3A; assay: Displacement of [3H]GR65630 from human 5HT3A receptor in HEK293 cells; assay type: cell-based
[25] = Displacement of [3H]methyllycaconitine from chimeric alpha7nAChR Y195A mutant/5HT3A receptor in tsA201 cells; assay type: cell-based, Homo sapiens; procedure, shortened: as §1
[26] = target: T3, Neuronal acetylcholine receptor; alpha3/beta4; assay: Displacement of [3H]epibatidine from recombinant rat alpha-3-beta-4 nAChr in HEK293 cell line; assay type: cell-based
[27] = target: Neuronal acetylcholine receptor; alpha4/beta4 (Rattus norvegicus, UniProt P09483+P12392); assay: Displacement of [3H]epibatidine from recombinant rat alpha-4-beta-4 nAChr in HEK293 cell line; assay type: cell-based
[28] = target: Neuronal acetylcholine receptor; alpha4/beta2 (Rattus norvegicus, UniProt P09483+P12390); assay: Displacement of [3H]epibatidine from rat recombinant alpha-4-beta-2 nAChR in HEK293 cell line; assay type: cell-based
[29] = target: T1, Neuronal acetylcholine receptor subunit alpha-7
Target sequence in this assay (P36544 whole entry): as the sequence (P36544 whole entry) above

[30] = Displacement of [3H]methyllycaconitine from chimeric alpha7nAChR K145A mutant/5HT3A receptor in tsA201 cells; assay type: cell-based, Homo sapiens; procedure, shortened: as §1
[31] = target: T1, Neuronal acetylcholine receptor subunit alpha-7; assay: Displacement of [3H]methyllycaconitine from alpha7 nAChR in tsA201 cells co-expressed with Ric3; assay type: cell-based
Target sequence in this assay (P36544 whole entry): as the sequence (P36544 whole entry) above

[32] = test system: tsA201; assay: Displacement of [3H]methyllycaconitine from chimeric alpha-7nAChR W149Y mutant/5HT3A receptor W149Y mutant in tsA201 cells; assay type: cell-based; settings: Homo sapiens; procedure, shortened: as §1
[33] = target: T1, Neuronal acetylcholine receptor subunit alpha-7; assay: Displacement of [3H]methyllycaconitine from chimeric alpha7nAChR/5HT3A in tsA201 cells; assay type: cell-based
Target sequence in this assay (P36544 23-502 limits assumed): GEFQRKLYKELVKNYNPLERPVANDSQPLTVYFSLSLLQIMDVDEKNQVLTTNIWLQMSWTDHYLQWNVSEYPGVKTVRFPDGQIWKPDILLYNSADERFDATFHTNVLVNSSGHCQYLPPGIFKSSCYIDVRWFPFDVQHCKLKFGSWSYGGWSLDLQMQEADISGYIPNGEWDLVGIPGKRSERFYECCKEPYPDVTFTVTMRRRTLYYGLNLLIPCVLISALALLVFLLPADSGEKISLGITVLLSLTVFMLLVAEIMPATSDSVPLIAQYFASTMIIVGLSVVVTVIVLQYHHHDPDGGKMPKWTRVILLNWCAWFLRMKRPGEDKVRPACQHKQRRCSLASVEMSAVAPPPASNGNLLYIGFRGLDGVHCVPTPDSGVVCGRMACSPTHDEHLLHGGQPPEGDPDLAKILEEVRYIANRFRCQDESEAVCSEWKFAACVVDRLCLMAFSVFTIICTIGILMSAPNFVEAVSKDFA

[34] = target: T4, Glycine receptor subunit alpha-1 (Homo sapiens, UniProt P23415); assay: Antagonist activity at human glycine alpha-1 receptor in HEK293 cells by FMP assay; assay type: functional, cell-based
T4 sequence (P23415 whole entry): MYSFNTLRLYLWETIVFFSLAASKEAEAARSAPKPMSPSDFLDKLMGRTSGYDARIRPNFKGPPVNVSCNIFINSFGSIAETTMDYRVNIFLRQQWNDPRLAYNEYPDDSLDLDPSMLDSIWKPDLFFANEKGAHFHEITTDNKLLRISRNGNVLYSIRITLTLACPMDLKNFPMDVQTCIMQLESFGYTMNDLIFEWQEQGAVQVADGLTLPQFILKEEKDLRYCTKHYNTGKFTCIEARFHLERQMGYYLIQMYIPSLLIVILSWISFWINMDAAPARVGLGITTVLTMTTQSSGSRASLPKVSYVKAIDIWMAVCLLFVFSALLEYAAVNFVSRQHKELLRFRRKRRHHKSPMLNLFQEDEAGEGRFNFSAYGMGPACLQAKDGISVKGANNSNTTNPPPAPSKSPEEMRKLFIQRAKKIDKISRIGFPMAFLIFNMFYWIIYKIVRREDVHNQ

T3 sequence (P04757 whole entry): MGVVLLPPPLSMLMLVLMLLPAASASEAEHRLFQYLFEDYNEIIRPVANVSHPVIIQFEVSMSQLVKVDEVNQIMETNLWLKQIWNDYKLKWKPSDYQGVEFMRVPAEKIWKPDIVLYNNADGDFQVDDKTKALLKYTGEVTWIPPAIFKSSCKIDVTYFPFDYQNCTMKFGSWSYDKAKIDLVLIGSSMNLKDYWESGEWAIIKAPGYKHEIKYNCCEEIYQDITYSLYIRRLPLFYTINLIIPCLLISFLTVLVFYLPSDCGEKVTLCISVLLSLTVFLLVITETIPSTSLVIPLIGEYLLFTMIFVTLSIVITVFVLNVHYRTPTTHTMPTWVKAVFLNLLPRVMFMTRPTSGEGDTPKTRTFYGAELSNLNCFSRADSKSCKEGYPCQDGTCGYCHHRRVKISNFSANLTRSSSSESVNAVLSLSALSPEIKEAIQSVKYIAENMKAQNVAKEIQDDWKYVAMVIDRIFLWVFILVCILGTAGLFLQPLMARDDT
T3 sequence (P12392 whole entry): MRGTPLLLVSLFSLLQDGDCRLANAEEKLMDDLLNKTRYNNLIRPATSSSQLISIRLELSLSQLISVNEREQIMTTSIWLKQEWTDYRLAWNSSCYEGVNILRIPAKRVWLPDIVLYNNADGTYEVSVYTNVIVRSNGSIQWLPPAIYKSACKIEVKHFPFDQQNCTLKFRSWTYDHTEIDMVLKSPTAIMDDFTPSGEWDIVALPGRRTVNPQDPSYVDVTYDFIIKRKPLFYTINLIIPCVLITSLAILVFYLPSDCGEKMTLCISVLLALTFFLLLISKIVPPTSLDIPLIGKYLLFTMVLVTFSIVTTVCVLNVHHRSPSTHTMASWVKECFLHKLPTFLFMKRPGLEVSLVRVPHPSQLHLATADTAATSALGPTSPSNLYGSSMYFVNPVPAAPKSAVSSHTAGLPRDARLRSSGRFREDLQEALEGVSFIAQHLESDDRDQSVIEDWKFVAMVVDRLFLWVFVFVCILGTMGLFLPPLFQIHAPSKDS
Sequence of Neuronal acetylcholine receptor; alpha4/beta4 (P09483 whole entry): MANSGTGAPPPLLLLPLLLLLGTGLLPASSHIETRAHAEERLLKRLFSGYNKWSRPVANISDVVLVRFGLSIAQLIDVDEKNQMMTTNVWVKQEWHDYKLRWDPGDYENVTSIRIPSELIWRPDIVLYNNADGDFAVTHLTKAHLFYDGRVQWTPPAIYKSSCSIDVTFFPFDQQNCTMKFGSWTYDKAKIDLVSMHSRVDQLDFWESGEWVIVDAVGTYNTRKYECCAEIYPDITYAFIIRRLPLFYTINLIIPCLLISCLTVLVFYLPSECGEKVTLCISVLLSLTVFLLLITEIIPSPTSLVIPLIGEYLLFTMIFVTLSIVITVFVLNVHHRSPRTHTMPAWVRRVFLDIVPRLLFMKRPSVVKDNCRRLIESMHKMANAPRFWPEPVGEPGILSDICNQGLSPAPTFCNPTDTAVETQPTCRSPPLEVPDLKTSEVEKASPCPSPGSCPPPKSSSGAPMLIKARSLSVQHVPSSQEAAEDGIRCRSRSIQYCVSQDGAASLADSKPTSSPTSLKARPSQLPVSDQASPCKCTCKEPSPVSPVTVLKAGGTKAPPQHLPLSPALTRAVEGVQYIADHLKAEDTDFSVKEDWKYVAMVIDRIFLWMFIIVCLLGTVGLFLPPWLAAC
Sequence of Neuronal acetylcholine receptor; alpha4/beta4 (P12392 whole entry): as the sequence (P12392 whole entry) above
Sequence of Neuronal acetylcholine receptor; alpha4/beta2 (P09483 whole entry): as the sequence (P09483 whole entry) above
Sequence of Neuronal acetylcholine receptor; alpha4/beta2 (P12390 whole entry): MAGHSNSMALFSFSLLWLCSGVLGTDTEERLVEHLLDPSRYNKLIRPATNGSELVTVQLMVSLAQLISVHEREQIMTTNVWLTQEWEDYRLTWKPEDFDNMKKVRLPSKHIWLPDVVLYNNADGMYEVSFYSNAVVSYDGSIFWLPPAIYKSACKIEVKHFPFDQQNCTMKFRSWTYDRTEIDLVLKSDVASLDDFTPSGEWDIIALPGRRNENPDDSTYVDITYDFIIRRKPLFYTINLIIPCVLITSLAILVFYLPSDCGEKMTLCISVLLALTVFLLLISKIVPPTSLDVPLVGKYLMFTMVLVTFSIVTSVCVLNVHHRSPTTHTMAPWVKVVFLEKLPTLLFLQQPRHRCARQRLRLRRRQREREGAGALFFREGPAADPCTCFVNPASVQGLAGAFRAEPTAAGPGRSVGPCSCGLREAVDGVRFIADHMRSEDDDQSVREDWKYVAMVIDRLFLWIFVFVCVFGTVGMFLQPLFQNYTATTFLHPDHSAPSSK

C[N+]12CC[C@@H]3[C@@H]4/C(=C\N5c6ccccc6[C@@]67CC[N+]8(C)CC9=CCO[C@H]([C@@H]([C@H]56)[C@H]9C[C@@H]78)N4c4ccccc4)[C@@H](C[C@@H]31)/C(=C\CO)C2.[I-].[I-] (stereo partly drawn)
IC50 ([1]; read-out: IC50): 8900 nM | IC50 ([1]; read-out: pIC50 (converted)): 8910 nM | Ki [2]: 3100 nM | pKi [2]: 5.51 | IC50 ([3]; read-out: IC50): 6600 nM | IC50 ([3]; read-out: pIC50 (converted)): 6610 nM | Activity [4]: inactive | Ki [5]: 1300 nM | pKi [5]: 5.9 | Ki [6]: 1000 nM | pKi [6]: 5.98 | Activity [7]: inactive | Ki [8]: 690 nM | pKi [8]: 6.16 | IC50 ([9]; read-out: IC50): 2100 nM | IC50 ([9]; read-out: pIC50 (converted)): 2090 nM | Activity [10]: inactive | IC50 ([11]; read-out: IC50): 4700 nM | IC50 ([11]; read-out: pIC50 (converted)): 4680 nM | IC50 ([12]; read-out: IC50): > 100000 nM | IC50 ([12]; read-out: pIC50 (converted)): > 100000 nM | Ki [13]: 1300 nM | pKi [13]: 5.89 | Ki [14]: 740 nM | pKi [14]: 6.13 | Ki ([15]; read-out: Ki): 980 nM | Ki ([15]; read-out: pKi (converted)): 1000 nM | IC50 [16]: 4200 nM | Ki [17]: 1300 nM | pKi [17]: 5.87 | Ki [18]: 2200 nM | pKi [18]: 5.66 | IC50 [19]: 30000 nM | IC50 ([20]; read-out: IC50): 7100 nM | IC50 ([20]; read-out: pIC50 (converted)): 7080 nM | Activity [21]: inactive | Ki [22]: 720 nM | pKi [22]: 6.14 | Ki [23]: 1400 nM | pKi [23]: 5.86 | Ki [24]: 5900 nM | Ki [25]: 6200 nM | pKi [25]: 5.21 | Ki [26]: 30000 nM | Ki [27]: > 100000 nM | pKi ([27]; hek293): < 4 | pKi ([28]; hek293): < 4 | Ki ([28]; read-out: Ki): > 100000 nM | IC50 [29]: 1400 nM and 1380 nM | Ki [30]: 890 nM | pKi [30]: 6.05 | Ki ([31]; read-out: Ki): 620 nM | Ki ([31]; read-out: pKi (converted)): 631 nM | Activity [32]: inactive | Ki [33]: 970 nM | pKi [33]: 6.01 | IC50 [34]: > 100000 nM | pIC50 ([34]; hek293): < 4
